The record followed here is ChEMBL document CHEMBL5661979, “Pharmacological inhibition of BMK1 suppresses tumor growth through promyelocytic leukemia protein” (Cancer Cell, 2010).

In experiment [1] the target is T1, Dual specificity mitogen-activated protein kinase kinase 6 (Homo sapiens) (UniProt P52564).
T1 sequence (whole entry): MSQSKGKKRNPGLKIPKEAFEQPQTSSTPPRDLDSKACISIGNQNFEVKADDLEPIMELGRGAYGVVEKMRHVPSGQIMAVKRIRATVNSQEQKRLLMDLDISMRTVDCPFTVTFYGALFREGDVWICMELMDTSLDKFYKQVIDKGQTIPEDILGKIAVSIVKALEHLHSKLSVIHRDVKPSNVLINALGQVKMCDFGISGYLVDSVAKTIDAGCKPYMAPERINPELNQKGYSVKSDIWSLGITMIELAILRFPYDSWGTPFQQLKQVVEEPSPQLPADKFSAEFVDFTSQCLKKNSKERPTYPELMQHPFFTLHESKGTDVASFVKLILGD
The experiment can be described thus: Inhibition of MAP2K6 in human HeLa cells lysate at 2 uM pre incubated for 15 mins followed by ATP acyl phosphate probe addition and measured after 10 mins by LC-MS/MS analysis relative to control. It is filed as subcellular. The following applies: time 25.0 min.

Experiment [2] is described as follows: Inhibition of HGK/MINK/TNIK in human HeLa cells lysate pre incubated for 15 mins followed by ADP acyl phosphate probe addition and measured after 10 mins by LC-MS/MS analysis. It is filed as subcellular.
Experiment [3] can be described thus: Inhibition of MST4/YSK1 in human HeLa cells lysate pre incubated for 15 mins followed by ADP acyl phosphate probe addition and measured after 10 mins by LC-MS/MS analysis. It is filed as subcellular.
Experiment [4] deals with Ribosomal protein S6 kinase beta-2 (Homo sapiens, UniProt Q9UBS0). The experiment can be described thus: Inhibition of P70S6KB in human HeLa cells lysate at 2 uM pre incubated for 15 mins followed by ATP acyl phosphate probe addition and measured after 10 mins by LC-MS/MS analysis relative to control. It is filed as subcellular. The following applies: time 25.0 min.
Experiment [5] concerns the target Ribosomal protein S6 kinase alpha-3 (Homo sapiens, UniProt P51812). Description: Inhibition of RSK2 domain 1 active form in human HeLa cells lysate at 10 uM pre incubated for 15 mins followed by ATP acyl phosphate probe addition and measured after 10 mins by LC-MS/MS analysis relative to control. It is filed as subcellular. The settings on record: time 25.0 min.

The target of experiment [6] is Non-receptor tyrosine-protein kinase TNK1 (Homo sapiens, UniProt Q13470). The experiment can be described thus: Binding affinity to TNK1 (unknown origin) assessed as dissociation constant by ATP-competition binding assay.
Non-receptor tyrosine-protein kinase TNK1, sequence (Q13470 whole entry): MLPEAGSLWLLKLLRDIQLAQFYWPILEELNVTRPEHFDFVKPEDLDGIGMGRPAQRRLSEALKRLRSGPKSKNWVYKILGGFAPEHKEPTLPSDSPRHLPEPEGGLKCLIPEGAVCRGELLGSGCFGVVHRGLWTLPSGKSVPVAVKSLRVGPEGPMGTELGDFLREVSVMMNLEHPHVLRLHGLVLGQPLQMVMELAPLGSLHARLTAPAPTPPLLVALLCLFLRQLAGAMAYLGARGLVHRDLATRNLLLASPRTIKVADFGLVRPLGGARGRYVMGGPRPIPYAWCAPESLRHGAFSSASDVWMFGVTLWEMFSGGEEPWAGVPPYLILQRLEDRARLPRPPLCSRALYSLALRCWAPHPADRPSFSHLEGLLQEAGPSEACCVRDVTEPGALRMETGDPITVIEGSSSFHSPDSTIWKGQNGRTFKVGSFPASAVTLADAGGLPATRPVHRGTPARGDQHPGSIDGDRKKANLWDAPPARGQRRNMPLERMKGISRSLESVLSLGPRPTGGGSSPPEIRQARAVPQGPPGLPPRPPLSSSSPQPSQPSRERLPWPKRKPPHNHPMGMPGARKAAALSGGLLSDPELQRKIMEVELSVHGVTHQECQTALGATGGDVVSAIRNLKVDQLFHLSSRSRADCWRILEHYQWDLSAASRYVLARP
The next experiment deals with Lewis lung carcinoma. The experiment can be described thus: In vivo inhibition of […] in mouse LL2 cells allografted in C57Bl/6 mouse assessed as decrease in Grb2 phosphorylation level for 2 weeks by Western blot analysis. It is filed as functional, organism-based.
Experiment [7] deals with Interleukin-1 receptor-associated kinase 1 (Homo sapiens, UniProt P51617). The experiment can be described thus: Inhibition of IRAK1 in human HeLa cells lysate at 2 uM pre incubated for 15 mins followed by ATP acyl phosphate probe addition and measured after 10 mins by LC-MS/MS analysis relative to control. It is filed as subcellular. The following applies: time 25.0 min.

The target in experiment [8] is Serine/threonine-protein kinase Chk1 (Homo sapiens, UniProt O14757). The experiment can be described thus: Inhibition of CHK1 in human HeLa cells lysate pre incubated for 15 mins followed by ATP acyl phosphate probe addition and measured after 10 mins by LC-MS/MS analysis. It is filed as subcellular.
Experiment [9] concerns the target Tyrosine-protein kinase receptor UFO (Homo sapiens) (UniProt P30530). Description: Inhibition of AXL in human HeLa cells lysate at 10 uM pre incubated for 15 mins followed by ADP acyl phosphate probe addition and measured after 10 mins by LC-MS/MS analysis relative to control. The following applies: time 25.0 min. It is filed as subcellular. The essentials:
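KiNativ-type profiling in HeLa lysate (5 mg/mL total protein). Lysate preincubated 15 min with inhibitor at 50, 10, 2, 0.8 or 0 μM, then ATP or ADP acylphosphate probe added (5 μM final) for 10 min. Reaction stopped with urea and analysed by targeted MS, using up to four fragment ions per kinase peptide-probe conjugate. % inhibition calculated against untreated lysate. Duplicate reactions.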

The target of experiment [10] is Dual specificity mitogen-activated protein kinase kinase; MEK1/2 (Homo sapiens, UniProt P36507+Q02750). The experiment can be described thus: Inhibition of MAP2K1/MAP2K2 in human HeLa cells lysate pre incubated for 15 mins followed by ATP acyl phosphate probe addition and measured after 10 mins by LC-MS/MS analysis. It is filed as subcellular.
The target in experiment [11] is T2, Phosphatidylinositol 5-phosphate 4-kinase type-2 gamma (Homo sapiens) (UniProt Q8TBX8).
T2 sequence (whole entry): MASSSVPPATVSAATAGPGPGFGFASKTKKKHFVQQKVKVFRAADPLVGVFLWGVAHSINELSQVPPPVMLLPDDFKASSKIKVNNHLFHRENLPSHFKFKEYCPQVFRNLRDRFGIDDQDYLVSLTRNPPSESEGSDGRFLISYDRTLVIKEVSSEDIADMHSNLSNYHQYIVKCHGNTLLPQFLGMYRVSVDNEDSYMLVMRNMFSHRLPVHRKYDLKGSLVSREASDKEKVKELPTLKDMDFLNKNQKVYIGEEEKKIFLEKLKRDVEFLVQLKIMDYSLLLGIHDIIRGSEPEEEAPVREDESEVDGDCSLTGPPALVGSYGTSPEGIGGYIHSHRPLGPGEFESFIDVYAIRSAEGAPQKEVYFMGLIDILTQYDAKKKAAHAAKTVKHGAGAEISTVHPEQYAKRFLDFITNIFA
The experiment can be described thus: Inhibition of PIP5K2C LIP2 site in human HeLa cells lysate at 50 uM pre incubated for 15 mins followed by ATP acyl phosphate probe addition and measured after 10 mins by LC-MS/MS analysis relative to control. It is filed as subcellular. The settings on record: time 25.0 min.

The target of experiment [12] is Ribosomal protein S6 kinase alpha-6 (Homo sapiens) (UniProt Q9UK32). The experiment can be described thus: Inhibition of C-terminal RPS6KA6 kinase domain (unknown origin) assessed as remaining activity at 10 uM by ATP-competition binding assay relative to control.
Ribosomal protein S6 kinase alpha-6 (Homo sapiens), sequence (Q9UK32 whole entry, the tested form may be a part): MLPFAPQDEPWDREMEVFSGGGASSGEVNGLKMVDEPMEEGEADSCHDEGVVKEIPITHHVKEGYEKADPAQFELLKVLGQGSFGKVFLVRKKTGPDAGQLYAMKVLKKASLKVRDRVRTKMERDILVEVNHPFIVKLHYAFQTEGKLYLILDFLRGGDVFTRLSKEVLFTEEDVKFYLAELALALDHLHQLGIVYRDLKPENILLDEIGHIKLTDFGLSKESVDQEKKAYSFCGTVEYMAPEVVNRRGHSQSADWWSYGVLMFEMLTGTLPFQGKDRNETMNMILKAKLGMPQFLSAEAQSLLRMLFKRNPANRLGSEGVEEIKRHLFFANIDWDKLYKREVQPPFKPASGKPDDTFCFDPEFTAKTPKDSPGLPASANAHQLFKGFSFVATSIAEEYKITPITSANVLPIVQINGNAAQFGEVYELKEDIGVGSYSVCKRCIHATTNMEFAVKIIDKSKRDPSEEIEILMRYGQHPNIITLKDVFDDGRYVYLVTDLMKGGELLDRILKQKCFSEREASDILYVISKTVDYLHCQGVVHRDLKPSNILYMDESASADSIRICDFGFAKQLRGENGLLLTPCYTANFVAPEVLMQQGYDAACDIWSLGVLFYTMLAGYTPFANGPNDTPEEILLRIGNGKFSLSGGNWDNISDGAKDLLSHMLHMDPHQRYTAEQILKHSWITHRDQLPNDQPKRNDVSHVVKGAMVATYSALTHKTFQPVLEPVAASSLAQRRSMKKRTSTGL
The target in experiment [13] is Ribosomal protein S6 kinase alpha-1 (Homo sapiens, UniProt Q15418). The experiment can be described thus: Inhibition of RSK1 domain 2 K1 site in human HeLa cells lysate at 2 uM pre incubated for 15 mins followed by ADP acyl phosphate probe addition and measured after 10 mins by LC-MS/MS analysis relative to control. It is filed as subcellular. The settings on record: time 25.0 min.
Ribosomal protein S6 kinase alpha-1, sequence (Q15418 whole entry, the tested form may be a part): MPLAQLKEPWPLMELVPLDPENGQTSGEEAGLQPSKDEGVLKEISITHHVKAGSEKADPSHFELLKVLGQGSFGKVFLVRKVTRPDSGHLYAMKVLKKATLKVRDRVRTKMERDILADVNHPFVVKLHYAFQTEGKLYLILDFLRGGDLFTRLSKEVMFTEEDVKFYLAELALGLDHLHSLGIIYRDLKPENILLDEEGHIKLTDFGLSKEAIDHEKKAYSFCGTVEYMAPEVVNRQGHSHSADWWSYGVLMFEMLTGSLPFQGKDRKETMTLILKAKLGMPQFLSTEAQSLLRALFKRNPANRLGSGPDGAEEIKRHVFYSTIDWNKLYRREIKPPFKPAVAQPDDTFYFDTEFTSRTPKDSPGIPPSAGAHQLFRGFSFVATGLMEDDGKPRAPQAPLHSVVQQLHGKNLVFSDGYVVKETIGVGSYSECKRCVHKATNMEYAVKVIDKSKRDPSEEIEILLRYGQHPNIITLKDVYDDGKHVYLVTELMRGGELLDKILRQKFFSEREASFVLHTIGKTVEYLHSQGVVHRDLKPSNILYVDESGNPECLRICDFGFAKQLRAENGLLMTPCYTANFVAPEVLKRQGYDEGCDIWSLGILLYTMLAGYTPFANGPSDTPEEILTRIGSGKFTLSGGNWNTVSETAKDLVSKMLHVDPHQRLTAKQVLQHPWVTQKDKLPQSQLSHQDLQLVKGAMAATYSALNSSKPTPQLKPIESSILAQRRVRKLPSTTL

The next experiment addresses SRSF protein kinase 1 (Homo sapiens, UniProt Q96SB4). Description: Inhibition of SRPK1 in human HeLa cells lysate at 2 uM pre incubated for 15 mins followed by ATP acyl phosphate probe addition and measured after 10 mins by LC-MS/MS analysis relative to control. The following applies: time 25.0 min. It is filed as subcellular.
In experiment [14] the target is Epidermal growth factor receptor (Homo sapiens, UniProt P00533). The experiment can be described thus: Inhibition of EGFR in human HeLa cells lysate at 10 uM pre incubated for 15 mins followed by ATP acyl phosphate probe addition and measured after 10 mins by LC-MS/MS analysis relative to control. It is filed as subcellular. The following applies: time 25.0 min.
Epidermal growth factor receptor, sequence (P00533 whole entry): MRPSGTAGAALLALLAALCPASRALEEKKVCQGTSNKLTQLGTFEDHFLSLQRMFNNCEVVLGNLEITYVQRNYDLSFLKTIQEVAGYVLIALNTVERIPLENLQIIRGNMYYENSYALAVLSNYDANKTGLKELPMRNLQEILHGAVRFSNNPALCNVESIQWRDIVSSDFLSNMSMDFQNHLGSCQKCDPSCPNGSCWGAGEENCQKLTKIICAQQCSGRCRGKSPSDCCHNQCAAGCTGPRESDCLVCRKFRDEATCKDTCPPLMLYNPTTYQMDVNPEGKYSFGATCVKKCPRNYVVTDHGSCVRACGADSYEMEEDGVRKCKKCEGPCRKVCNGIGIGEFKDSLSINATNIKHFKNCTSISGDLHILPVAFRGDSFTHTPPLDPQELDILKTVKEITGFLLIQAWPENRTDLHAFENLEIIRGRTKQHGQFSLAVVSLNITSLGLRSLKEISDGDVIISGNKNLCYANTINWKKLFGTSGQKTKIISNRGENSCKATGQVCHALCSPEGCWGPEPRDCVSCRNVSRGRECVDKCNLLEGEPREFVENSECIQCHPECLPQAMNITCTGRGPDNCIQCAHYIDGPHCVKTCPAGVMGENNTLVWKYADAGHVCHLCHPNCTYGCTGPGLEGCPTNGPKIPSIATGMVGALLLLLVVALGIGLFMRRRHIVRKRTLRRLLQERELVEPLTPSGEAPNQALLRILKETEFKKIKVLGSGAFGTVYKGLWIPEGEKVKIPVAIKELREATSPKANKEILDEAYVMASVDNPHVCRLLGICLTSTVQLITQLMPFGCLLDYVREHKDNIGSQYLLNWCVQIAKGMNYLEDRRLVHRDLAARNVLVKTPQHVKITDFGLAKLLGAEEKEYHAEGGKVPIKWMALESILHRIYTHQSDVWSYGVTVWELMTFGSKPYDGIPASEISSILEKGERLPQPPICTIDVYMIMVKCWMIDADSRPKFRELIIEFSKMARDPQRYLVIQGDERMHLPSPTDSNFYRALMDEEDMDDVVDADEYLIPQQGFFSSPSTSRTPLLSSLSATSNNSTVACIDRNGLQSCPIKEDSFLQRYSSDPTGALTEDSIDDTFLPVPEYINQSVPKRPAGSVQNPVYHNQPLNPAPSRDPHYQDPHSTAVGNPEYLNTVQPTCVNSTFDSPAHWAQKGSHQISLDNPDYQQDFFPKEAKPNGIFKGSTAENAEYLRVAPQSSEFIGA

Experiment [15] addresses Phosphatidylinositol 4-phosphate 3-kinase C2 domain-containing subunit beta (Homo sapiens, UniProt O00750). Description: Inhibition of PIK3C2B in human HeLa cells lysate at 50 uM pre incubated for 15 mins followed by ATP acyl phosphate probe addition and measured after 10 mins by LC-MS/MS analysis relative to control. It is filed as subcellular. The settings on record: time 25.0 min.

For experiment [16], the target named is PAN2-PAN3 deadenylation complex subunit PAN3 (Homo sapiens, UniProt Q58A45). The experiment can be described thus: Inhibition of PAN3 in human HeLa cells lysate pre incubated for 15 mins followed by ADP acyl phosphate probe addition and measured after 10 mins by LC-MS/MS analysis. It is filed as subcellular.

The source made the active and inactive calls. The rule behind the calls is not given here.

Ribosomal protein S6 kinase alpha-3, sequence (P51812 whole entry, the tested form may be a part): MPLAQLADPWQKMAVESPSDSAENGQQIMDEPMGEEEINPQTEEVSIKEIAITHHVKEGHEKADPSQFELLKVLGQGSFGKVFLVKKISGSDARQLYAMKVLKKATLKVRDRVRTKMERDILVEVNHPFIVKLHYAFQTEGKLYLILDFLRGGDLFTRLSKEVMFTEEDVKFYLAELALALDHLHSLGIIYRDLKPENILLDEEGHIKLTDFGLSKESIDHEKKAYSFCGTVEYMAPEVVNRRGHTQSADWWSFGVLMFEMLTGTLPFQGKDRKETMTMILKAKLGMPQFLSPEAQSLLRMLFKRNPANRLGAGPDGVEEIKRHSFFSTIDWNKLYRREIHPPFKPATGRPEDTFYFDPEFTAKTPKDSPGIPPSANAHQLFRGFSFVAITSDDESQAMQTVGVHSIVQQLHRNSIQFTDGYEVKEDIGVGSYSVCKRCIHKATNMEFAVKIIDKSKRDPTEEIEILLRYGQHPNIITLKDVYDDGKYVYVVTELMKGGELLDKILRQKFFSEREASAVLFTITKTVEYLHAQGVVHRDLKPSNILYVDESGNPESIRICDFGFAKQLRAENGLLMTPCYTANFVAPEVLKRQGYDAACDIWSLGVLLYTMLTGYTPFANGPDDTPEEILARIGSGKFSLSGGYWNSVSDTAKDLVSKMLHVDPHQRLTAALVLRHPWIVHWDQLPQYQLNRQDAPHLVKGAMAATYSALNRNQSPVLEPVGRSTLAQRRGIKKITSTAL
Tyrosine-protein kinase receptor UFO (Homo sapiens), sequence (P30530 whole entry, the tested form may be a part): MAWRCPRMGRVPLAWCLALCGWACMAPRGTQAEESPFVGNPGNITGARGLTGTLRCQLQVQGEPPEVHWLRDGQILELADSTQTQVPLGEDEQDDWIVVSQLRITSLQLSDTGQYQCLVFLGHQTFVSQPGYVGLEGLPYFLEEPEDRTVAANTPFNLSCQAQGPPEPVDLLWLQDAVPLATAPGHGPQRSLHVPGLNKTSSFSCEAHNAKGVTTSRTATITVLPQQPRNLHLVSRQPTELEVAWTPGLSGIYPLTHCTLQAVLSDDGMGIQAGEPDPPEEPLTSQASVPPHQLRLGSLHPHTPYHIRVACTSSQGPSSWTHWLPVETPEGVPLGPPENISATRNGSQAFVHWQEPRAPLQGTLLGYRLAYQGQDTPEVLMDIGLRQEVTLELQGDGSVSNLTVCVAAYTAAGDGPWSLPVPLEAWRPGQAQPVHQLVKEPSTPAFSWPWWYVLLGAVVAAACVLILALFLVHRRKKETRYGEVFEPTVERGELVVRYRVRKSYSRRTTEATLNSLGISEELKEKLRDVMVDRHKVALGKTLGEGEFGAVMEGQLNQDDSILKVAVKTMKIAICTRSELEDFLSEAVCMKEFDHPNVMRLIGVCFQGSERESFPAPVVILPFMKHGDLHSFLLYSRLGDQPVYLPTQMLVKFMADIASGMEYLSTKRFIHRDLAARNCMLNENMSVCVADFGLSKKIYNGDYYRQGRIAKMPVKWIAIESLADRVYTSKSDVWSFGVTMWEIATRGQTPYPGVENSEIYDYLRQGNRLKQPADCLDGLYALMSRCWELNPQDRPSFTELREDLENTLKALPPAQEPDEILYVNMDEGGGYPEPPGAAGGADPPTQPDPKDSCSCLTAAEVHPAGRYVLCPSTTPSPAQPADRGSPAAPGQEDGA

As for `CCOc1cc(N2CCC(O)CC2)ccc1Nc1ncc2c(n1)N(C)c1ccccc1C(=O)N2C`, the inhibition in [1] is -4%; in [4], 1.9%; in [5], -6.5%; in experiment [7] it was 2.6%; in experiment [9], -5.1%; in [11], 12.7%. Moreover, the inhibition was 18% in experiment [13], -2% against SRSF protein kinase 1, -5% in [14] and 46.3% in experiment [15]. Further, the IC50 in experiment [2], in experiment [3], in experiment [8], in [10] and in experiment [16] was > 50 µM throughout. Besides, the Kd in experiment [6] came to 890 nM. In addition, in the experiment on Lewis lung carcinoma, the inhibition entry was “Active”. For the same compound, in experiment [12], the Activity stood at 31%.
